Results: paper PMC5766413 (European journal of pharmacology, 2017)
Where two headings read alike, the source gives them in different places.

Columns and labels:
[1] = system: NK1 receptor; details: dogs; ref unpublished observations; cited from earlier work
[2] = system: NK1 receptor; details: minipigs; ref unpublished observations; cited from earlier work
[3] = system: NK1 receptor; details: monkeys; ref unpublished observations; cited from earlier work
[4] = system: bladder of anesthetized, acutely spinalized rats; format: in vivo, rat
How it was run: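 Acutely spinalized (T9–T10, ≥60 min earlier), urethane-anesthetized female rats. Capacity was taken as the mean of three saline fills (0.04–0.1 ml/min, urethra open) until leak. Meatus then clamped, bladder held at 70% capacity; vehicle and ascending IV or SC doses ≥20 min apart. Contraction defined as ≥5 mmHg above baseline within 5 min; onset, time to peak, 30-min AUC and response duration; mean + S.D.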

[5] = system: colorectum of anesthetized, acutely spinalized rats; assay: Colorectal manometry with balloon catheter; format: in vivo, rat
How it was run: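 Urethane-anesthetized (1.2–1.4 g/kg SC) female rats, cord cut at T9–T10 ≥60 min before dosing, 37°C. Rectal balloon catheter was inflated in 0.1–0.2 ml saline steps to a steady 15–20 mmHg (0.3–0.7 ml total). Vehicle, then ascending SC doses in saline, 20–45 min apart. Pressure AUC over 0–5 min per dose; duration of raised activity noted; mean + S.D., ANOVA with Dunnett's test.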

[6] = system: blood pressure of anesthetized, acutely spinalized rats; assay: Blood pressure; format: in vivo, rat; details: up to 30 μg/kg IV and 300 μg/kg SC
How it was run: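 Female rats were anesthetized with urethane (1.2–1.4 g/kg SC) and kept at 37°C, with the spinal cord transected at T9–T10 at least 60 min before dosing. Test compound was given in 0.9% saline IV (200 μl plus 300 μl saline flush) or SC, vehicle first. Blood pressure was recorded continuously via the carotid artery, with heart rate derived off line from that signal. Values are change from the pre-dose baseline; one-way ANOVA.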

[7] = system: anesthetized, acutely spinalized rats; assay: Other pharmacodynamic observations; format: in vivo, rat
How it was run: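 In urethane-anesthetized female rats with T9–T10 cord transection ≥60 min before dosing, vehicle then ascending IV, SC or IM doses of test compound in 0.9% saline were given. Changes in skin color (ear and paw flushing), salivation and lacrimation were recorded when present; respiration was watched visually for obvious changes.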

[8] = system: NK2 over NK1 receptors; details: ref Rupniak et al, unpublished results; cited from earlier work
[9] = system: human detrusor muscle strips; details: relative to KCL; ref Palea et al, 1996; cited from earlier work
[10] = system: blood pressure of guinea pigs; details: intra-arterial, ref Beattie et al, 1993; cited from earlier work

Compound	Effect on transient hypotension after IV injection of NKA and LMN-NKA [1]	Effect on transient hypotension after IV injection of NKA and LMN-NKA [2]	Effect on transient hypotension after IV injection of NKA and LMN-NKA [3]	Duration of the bladder pressure response ([4]; 1 μg/kg IV, N=3, mean ± S.D.)	Duration of the bladder pressure response ([4]; 300 μg/kg SC, N=4 for GR 64349, N=11 for LMN-NKA, mean ± S.D.)	Onset of the increase in bladder pressure ([4]; 0.01–10 μg/kg IV and 1–300 μg/kg SC)	Duration of action on colorectal pressure ([5]; SC 100 and 300 μg/kg)	Increase in colorectal pressure ([5]; SC, highest doses tested were 100 and 300 μg/kg)	Blood pressure effect [6]	Respiration (visual observation, words) ([7]; LMN-NKA up to 300 μg/kg SC or IM, NKA and GR 64349 at the doses tested)	Flushing ([7]; NKA at similar, GR 64349 at higher doses compared to LMN-NKA)	Selectivity for NK2 over NK1 receptors [8]	Maximal contraction of detrusor muscle strips [9]	Blood pressure effect [10]
COc1ccccc1CN[C@H]1CCCN[C@H]1c1ccccc1 [CP-99,994]	blocked	blocked	blocked	–	–	–	–	–	–	–	–	–	–	–
[Lys^3,Gly^8-R-gamma-lactam-Leu^9]-NKA(3–10) [GR 64349]	–	–	–	1.5 ± 0.07 min	23.9 ± 12.22 min	< 1 min	20 to 25 min	only at the highest doses tested	No significant blood pressure changes	No obvious changes in respiration	transient flushing of the ears and paws	> 250 fold	equivalent to maximal KCL-induced contractions	transient drop in blood pressure
spantide I	blocked	blocked	blocked	–	–	–	–	–	–	–	–	–	–	–
